According to ChEMBL document CHEMBL1121637, “Tumor inhibitory triazenes. 2. Variation of antitumor activity within an homologous series” (J Med Chem, 1980):

Assays:
[1] = tested on: Mus musculus; experiment: Percent increase in life span of TLX/5 lymphoma bearing mice at dose of 100 mg/kg; format: functional
Outline: (§1)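 Female CBA/LAC mice with subcutaneously transplanted TLX/5 lymphoma. Drug given i.p. in saline (about pH 7.5) once daily for 5 consecutive days, starting 3 days after transplant. Doses ran 12.5–400 mg/kg, with lower doses made by serial dilution. Five mice per dose; survival time compared with 10 untreated controls. ILS ≥20% counted significant. Minimum dose for 50% ILS expressed in mol/kg.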

[2] = tested on: Mus musculus; experiment: Percent increase in life span of TLX/5 lymphoma bearing mice at dose of 12.5 mg/kg; format: functional; outline: as §1
[3] = tested on: Mus musculus; experiment: Percent increase in life span of TLX/5 lymphoma bearing mice at dose of 25 mg/kg; format: functional
[4] = tested on: Mus musculus; experiment: Percent increase in life span of TLX/5 lymphoma bearing mice at dose of 400 mg/kg; format: functional; outline: as §1
[5] = Partition coefficient was determined in octanol-saturated sorenson's pH 7.4 phosphate buffer and buffer-saturated octanol.; format: physicochemical; settings: octanol/Sorensen's phosphate buffer
Outline: (§2)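 Compound shaken 1 h at room temperature in 0.1 M Sorenson's phosphate buffer pre-saturated with octanol, filtered. A known volume was then shaken 1 h with a known volume of buffer-saturated octanol. Aqueous phase and initial filtrate diluted in ethanol, filtered, absorbance read at λmax. P = (aqueous vol × absorbance drop)/(final aqueous absorbance × octanol vol). Mean of at least two determinations.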

[6] = species: Mus musculus; experiment: Minimum dose that causes 50% increase in life span in TLX/5 lymphoma bearing animal; format: functional; outline: as §1
[7] = Solubility in sorensen's phosphate buffer at pH 7.4 and 25 degrees Centigrade.
[8] = tested on: Mus musculus; experiment: Percent increase in life span of TLX/5 lymphoma bearing mice at dose of 200 mg/kg; format: functional; outline: as §1
[9] = tested on: Mus musculus; experiment: Percent increase in life span of TLX/5 lymphoma bearing mice at dose of 50 mg/kg; format: functional; outline: as §1
[10] = tested on: Mus musculus; experiment: Percent increase in life span of TLX/5 lymphoma bearing mice at dose of 25 mg/kg when 10 % acetone/Oil is given as vehicle; format: functional
[11] = tested on: Mus musculus; experiment: Percent increase in life span of TLX/5 lymphoma bearing mice at dose of 50 mg/kg when 10 % acetone/Oil is given as vehicle; format: functional
[12] = tested on: Mus musculus; experiment: Percent increase in life span of TLX/5 lymphoma bearing mice at dose of 12.5 mg/kg when 10 % acetone/Oil is given as vehicle; format: functional
[13] = tested on: Mus musculus; experiment: Percent increase in life span of TLX/5 lymphoma bearing mice at dose of 400 mg/kg when 10 % acetone/Oil is given as vehicle; format: functional
[14] = tested on: Mus musculus; experiment: Percent increase in life span of TLX/5 lymphoma bearing mice at dose of 200 mg/kg when 10 % acetone/Oil is given as vehicle; format: functional
[15] = tested on: Mus musculus; experiment: Percent increase in life span of TLX/5 lymphoma bearing mice at dose of 100 mg/kg when 10 % acetone/Oil is given as vehicle; format: functional
[16] = Partition coefficient between octanol-saturated sorenson's pH 7.4 phosphate buffer and buffer-saturated octanol.; format: physicochemical; settings: octanol/Sorensen's phosphate buffer; outline: as §2
[17] = species: Mus musculus; experiment: Minimum dose that causes 50% increase in life span in TLX/5 lymphoma bearing mice; format: functional; outline: as §1
[18] = tested on: Mus musculus; experiment: Percent increase in life span of TLX/5 lymphoma bearing mice at dose of 100 mg/kg 200 mg/kg; format: functional; outline: as §1

SMILES	ILS at 100 mg/kg [1] [%]	ILS at 12.5 mg/kg [2] [%]	ILS at 25 mg/kg [3] [%]	ILS at 400 mg/kg [4] [%]	logD [5]	Dose [6] [mol/kg]	Solubility [7] [M l-1]	ILS at 200 mg/kg [8] [%]	ILS at 50 mg/kg [9] [%]	ILS at 25 mg/kg [10] [%]	ILS at 50 mg/kg [11] [%]	ILS at 12.5 mg/kg [12] [%]	ILS at 400 mg/kg [13] [%]	ILS at 200 mg/kg [14] [%]	ILS at 100 mg/kg [15] [%]	logD [16]	Dose [17] [mol/kg]	ILS at 200 mg/kg [18] [%]
CCC(C)CN(C)/N=N/c1ccc(C(=O)O)cc1 (centres undefined)	62	7	11	57	1.33	0.0002	0.0162	60	52									
CCCCCCCCCCCCN(C)/N=N/c1ccc(C(=O)O)cc1							4.13e-6											
CN(Cc1ccccc1)/N=N/c1ccc(C(=O)O)cc1	49	6	6	-61				-59	7									
CCCCN(C)/N=N/c1ccc(C(=O)O)cc1	47	69	82	-31	0.97	5.3e-05	0.0155	20	86									
CN(C)/N=N/c1ccc(C(=O)O)cc1	34	40	72	-34	-0.44	6.2e-05		0	83	51	70	19	-36	-4	49			
C#CCN(C)/N=N/c1ccc(C(=O)O)cc1	70	0	36	-18	0	0.00015		40	76									
C=CCN(C)/N=N/c1ccc(C(=O)O)cc1	76	1	11	-25	0.32	0.00017		56	96									
CCCCCCN(C)/N=N/c1ccc(C(=O)O)cc1	73	0	0	-53	1.95	3e-05	0.00298	-8	18									
CCCCCCCCN(C)/N=N/c1ccc(C(=O)O)cc1					2.77		0.000171											
CCCCCCCN(C)/N=N/c1ccc(C(=O)O)cc1	9	3	1	-48	2.58		0.00041	-19	5									
CCN(C)/N=N/c1ccc(C(=O)O)cc1	67	44	79	-21					79							0.04	7e-05	27
CCCCCN(C)/N=N/c1ccc(C(=O)O)cc1	61	10	108	-61	1.49	7.1e-05	0.00428	-61	75									
CCCN(C)/N=N/c1ccc(C(=O)O)cc1	69	13	69	-3	0.46	9.4e-05	0.0368	57	69									
CC(C)N(C)/N=N/c1ccc(C(=O)O)cc1	60	37	90	35	0.34	7e-05		45	64									
CN(C)/N=N/c1[nH]cnc1C(N)=O [DACARBAZINE]	55	55	55	-11				61	59									
